In data set [1] the test system is Staphylococcus aureus. The experiment in a line: Antibacterial activity against drug-sensitive Staphylococcus aureus MTCC 737 assessed as inner cytoplasmic membrane permeabilization at 2 X MIC to 4 X MIC measured up to 10 mins by propidium iodide staining-based fluorescence assay. Format: functional, organism-based. A digest of the protocol: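 Mid-log S. aureus were harvested, washed and resuspended in 5 mM HEPES/5 mM glucose pH 7.2 containing 15 µM propidium iodide. Compound was added and PI uptake followed as fluorescence increase (ex 535 nm, em 617 nm) for 10 min.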

The subject of data set [2] is Staphylococcus aureus. The experiment in a line: Antibacterial activity against drug-sensitive Staphylococcus aureus MTCC 737 assessed as cytoplasmic membrane depolarization at MIC to 4 X MIC measured […] by DiSC3(5) dye-based fluorimetric analysis. Format: functional, organism-based. The method in brief:
(§1)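 Mid-log cells were washed and resuspended at 10^8 cfu/mL in 5 mM glucose, 5 mM HEPES and 100 mM KCl (1:1:1). They were loaded with 2 µM DiSC3(5) for 10 min (S. aureus) or 20 min (P. aeruginosa, E. coli), then stabilized 2 min at room temperature. Compound was added and depolarization read as fluorescence increase (ex 622 nm, em 670 nm) over 10 min.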

In data set [3] the test system is Escherichia coli. The experiment in a line: Ratio of MSI-78 MIC to compound MIC for Escherichia coli. Format: functional.
Data set [4] deals with Staphylococcus aureus. The experiment in a line: Antibacterial activity against methicillin-resistant Staphylococcus aureus ATCC 33591 after 24 hrs by broth microdilution assay. Format: functional. The settings on record: ATCC 33591, 24 h. The method in brief:
(§2)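 MIC by broth microdilution. Cultures were grown 6 h to ~10^9 cfu/mL, then diluted to 10^5 cfu/mL. Media: yeast-dextrose broth for MRSA, BHI for VRE, and beef extract/peptone nutrient broth for K. pneumoniae. Compounds were serially diluted in water, 50 µL added to 150 µL cells, and incubated 24 h at 37 °C. OD600 triplicates were sigmoid-fitted; MIC is the point where OD equals the no-bacteria control. Mean ± SEM of ≥2 experiments.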
(In general: In broth dilution the organism is exposed to a series of concentrations in liquid medium.)

Data set [5] concerns Escherichia coli. The experiment in a line: Antibacterial activity against drug-sensitive Escherichia coli MTCC 443 assessed as merging of dead bacteria with each other at 10 X MIC after 2 hrs by field-emission scanning electron microscopic analysis. Format: functional, organism-based. A digest of the protocol: (§3)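 Cells grown 6 h (E. coli in LB, S. aureus in yeast-dextrose broth) were resuspended at 10^6 cells/mL in nutrient media pH 7.4. They were treated at 10× MIC at 37 °C for 2 h with 250 rpm shaking, beside an untreated control. Cells were pelleted, dehydrated through a 30–100% ethanol series and dried on silicon wafer. S. aureus was sputter-coated; E. coli was imaged uncoated by FESEM.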

Data set [6] deals with Escherichia coli. The experiment in a line: Antibacterial activity against drug-sensitive Escherichia coli MTCC 443 after 24 hrs by broth microdilution assay. Format: functional. To be noted: MTCC 443, 24 h. A digest of the protocol: (§4)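 Bacteria grown 6 h to ~10^9 cfu/mL and diluted to 10^5 cfu/mL in nutrient media. Growth media were LB (E. coli), yeast-dextrose broth (S. aureus, P. aeruginosa) and BHI (E. faecium). Compound was serially diluted in water and added 1:3 to bacteria, then incubated 37 °C for 24 h with OD600 read-out. Triplicate ODs were sigmoid-fitted; MIC was taken where OD matched the no-bacteria control. At least two independent experiments.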

Data set [7] is described as follows: Therapeutic index, ratio of HC50 for human erythrocytes to MIC for drug-sensitive Pseudomonas aeruginosa ATCC 4676. The settings on record: read-out: TI.
For data set [8], the system named is Enterococcus faecium. The experiment in a line: Antibacterial activity against drug-sensitive Enterococcus faecium ATCC 19634 after 24 hrs by broth microdilution assay. Format: functional. The settings on record: ATCC 19634, 24 h. The method in brief: as §4
For data set [9], the system named is Pseudomonas aeruginosa. The experiment in a line: Antibacterial activity against drug-sensitive Pseudomonas aeruginosa ATCC 4676 at MIC to 2 X MIC measured […] by DiSC3(5) dye-based fluorimetric analysis. Format: functional, organism-based. A digest of the protocol:
as §1

In another data set the test system is Klebsiella pneumoniae. The experiment in a line: Antibacterial activity against beta-lactam-resistant Klebsiella pneumoniae ATCC 700603 after 24 hrs by broth microdilution assay. Format: functional. The settings on record: ATCC 700603, 24 h. The method in brief: as §2
Data set [10] deals with Staphylococcus aureus. The experiment in a line: Antibacterial activity against drug-sensitive Staphylococcus aureus MTCC 737 assessed as formation of blebs and holes at 10 X MIC after 2 hrs by field-emission scanning electron microscopic analysis. Format: functional, organism-based. A digest of the protocol:
as §3

For data set [11], the system named is Enterococcus faecium. The experiment in a line: Antibacterial activity against vancomycin-resistant Enterococcus faecium ATCC 51559 after 24 hrs by broth microdilution assay. Format: functional. The settings on record: ATCC 51559, 24 h. A digest of the protocol:
as §2

The subject of data set [12] is Staphylococcus aureus. The experiment in a line: Antibacterial activity against drug-sensitive Staphylococcus aureus MTCC 737 after 24 hrs by broth microdilution assay. The settings on record: MTCC 737, 24 h. Format: functional. A digest of the protocol:
as §4

Data set [13] in a line: Hemolytic activity in human erythrocytes after 1 hr by spectrophotometric analysis. Format: ADME, cell-based, Erythrocyte. A digest of the protocol:
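Heparinized fresh human erythrocytes at 5 vol% in PBS pH 7.4 were mixed 3:1 with serially diluted compound and held 1 h at 37 °C. Plates were centrifuged and supernatant A540 read. Hemolysis was scaled between an untreated control and a Triton X-100 (100% lysis) control. HC50 is the mean of at least two independent triplicate experiments.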

Data set [14] has as its system Staphylococcus aureus. The experiment in a line: Antibacterial activity against drug-sensitive Staphylococcus aureus MTCC 737 assessed as change in cell membrane morphology at 10 X MIC after 1.5 hrs by SYTO and propidium iodide staining-based fluorescence microscopic analysis. Format: functional, organism-based. The method in brief: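 Suspension at 10^9 cells/mL was treated at 10× MIC for 1.5 h, beside an untreated control. Cells were pelleted, resuspended in PBS and mixed with a probe mix of 3.0 µM SYTO 9 and 15.0 µM PI. After 15 min in the dark, cells were examined by fluorescence microscopy.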

The nature of data set [15]: Retention time of the compound by HPLC analysis. Format: physicochemical.
Data set [16] deals with Escherichia coli. The experiment in a line: Antibacterial activity against drug-sensitive Escherichia coli MTCC 443 assessed as disruption of cell membrane at 10 X MIC after 2 hrs by field-emission scanning electron microscopic analysis. Format: functional, organism-based. The method in brief:
as §3

The subject of data set [17] is Staphylococcus aureus. The experiment in a line: Bactericidal activity against methicillin-resistant Staphylococcus aureus ATCC 33591 at 6 X MIC after 1 hr by time-kill assay. Format: functional. The method in brief: (§5)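 Time-kill: MRSA (~1.8×10^6 CFU/mL in fresh media) exposed at 37 °C to compound at 1×, 3× or 6× MIC. Aliquots taken at 0, 1, 2, 3, 6 and 24 h, 10-fold serially diluted in 0.9% saline, plated on yeast-dextrose agar, incubated overnight at 37 °C. Colonies counted, expressed as log10 CFU/mL.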

Data set [18] concerns Pseudomonas aeruginosa. The experiment in a line: Antibacterial activity against drug-sensitive Pseudomonas aeruginosa ATCC 4676 after 24 hrs by broth microdilution assay. Format: functional. To be noted: ATCC 4676, 24 h. A digest of the protocol:
as §4

The subject of data set [19] is Staphylococcus aureus. The experiment in a line: Bactericidal activity against methicillin-resistant Staphylococcus aureus ATCC 33591 at 3 X MIC after 6 hrs by time-kill assay. Format: functional, organism-based. A digest of the protocol:
as §5

The test system of data set [20] is Pseudomonas aeruginosa. The experiment in a line: Antibacterial activity against Pseudomonas aeruginosa ATCC 27853 after 24 hrs by broth microdilution assay. Format: functional. To be noted: ATCC 27853, 24 h.
The test system of data set [21] is Enterococcus faecium. The experiment in a line: Antibacterial activity against Enterococcus faecium ATCC 29212 after 24 hrs by broth microdilution assay. To be noted: ATCC 29212, 24 h.
Data set [22] relates to Staphylococcus aureus. The experiment in a line: Antibacterial activity against Staphylococcus aureus ATCC 29213 after 24 hrs by broth microdilution assay. Format: functional. To be noted: ATCC 29213, 24 h.
The subject of data set [23] is Escherichia coli. The experiment in a line: Antibacterial activity against Escherichia coli ATCC 25922 after 24 hrs by broth microdilution assay. Format: functional. To be noted: ATCC 25922, 24 h.

By MIC is commonly meant the lowest concentration that inhibits growth of the organism. One may read the HC50 as the concentration that lyses half of the red blood cells. Read a low HC50 as more damage to red cells.

Molecules are shown by their SMILES. ≈ marks a conversion by molar mass, not a printed value. Calls of active or inactive are those of the source. The rule behind the calls is not given here. Residues, ends and D or L forms follow the SMILES beside them.

On to `CCCCCCN(Cc1c2ccccc2c(Cl)c2ccccc12)C(=O)[C@@H](N)CCCCN.O=C(O)C(F)(F)F.O=C(O)C(F)(F)F`, for which the result with Staphylococcus aureus [1], in the data set with Staphylococcus aureus [2], in the data set with Escherichia coli [5], in the data set with Pseudomonas aeruginosa [9], in the data set on Staphylococcus aureus [10] and in the data set with Staphylococcus aureus [14] was Active. Moreover, the result in the data set with Escherichia coli [16] and with Staphylococcus aureus [19] was Active. In the data set with Escherichia coli [3], the Ratio is given as 5. Besides, the MIC worked out at 2.8 µg/mL with Staphylococcus aureus [4]; 3.5 µg/mL against Escherichia coli [6]; 3.3 µg/mL against Enterococcus faecium [8]; 16 µg/mL against Klebsiella pneumoniae; 5.2 µg/mL against Enterococcus faecium [11]; 2.4 µg/mL against Staphylococcus aureus [12]. Besides, the MIC against Pseudomonas aeruginosa [18] was 1.6 µg/mL. In data set [7], the selectivity ratio is 50. The compound also displayed an HC50 at 1 h in [13] of 82 µg/mL. Further, the Retention_time in data set [15] turned out to be 13.6 min. The log10CFU/ml in the data set with Staphylococcus aureus [17] amounted to 6.

As for `CC[C@H](C)[C@H](NC(=O)CN)C(=O)NCC(=O)N[C@@H](CCCCN)C(=O)N[C@@H](Cc1ccccc1)C(=O)N[C@@H](CC(C)C)C(=O)N[C@@H](CCCCN)C(=O)N[C@@H](CCCCN)C(=O)N[C@@H](C)C(=O)N[C@@H](CCCCN)C(=O)N[C@@H](CCCCN)C(=O)N[C@@H](Cc1ccccc1)C(=O)NCC(=O)N[C@@H](CCCCN)C(=O)N[C@@H](C)C(=O)N[C@@H](Cc1ccccc1)C(=O)N[C@H](C(=O)N[C@@H](CCCCN)C(=O)N[C@H](C(=O)N[C@@H](CC(C)C)C(=O)N[C@@H](CCCCN)C(=O)N[C@@H](CCCCN)C(N)=O)[C@@H](C)CC)C(C)C` [PEXIGANAN] (H-GIGKFLKKAKKFGKAFVKILKK-NH2), the MIC with Pseudomonas aeruginosa [20] stood at 8 µg/mL (≈ 3.23 µM); against Enterococcus faecium [21], 64 µg/mL (≈ 25.8 µM); against Staphylococcus aureus [4], 16 µg/mL (≈ 6.46 µM); with Staphylococcus aureus [22], 8 µg/mL (≈ 3.23 µM); against Klebsiella pneumoniae, 8 µg/mL (≈ 3.23 µM); against Enterococcus faecium [11] it was 8 µg/mL (≈ 3.23 µM). In the data set on Escherichia coli [23], this compound displayed an MIC of 16 µg/mL (≈ 6.46 µM).
